Consider 13 compounds from ChEMBL document CHEMBL1127536, “2-Azetidinones as inhibitors of cholesterol absorption” (J Med Chem, 1994).

Usually inhibition stands for the relative decrease from the control value, in per cent. A low value points to a weak effect. By ED50 is commonly meant the midpoint of the dose-response relation. For orientation: IC50 means the concentration that inhibits the measured activity by half. A high value points to weaker potency.

The subject of assay [1] is Cricetinae gen. sp. Put plainly: Percent reduction in plasma cholesterol was evaluated by hamster cholesterol absorption assay at the particular dose of 50(mg/kg/day). The format is functional, Cricetulus griseus. A digest of the protocol: (§1)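 Hamsters fed cholesterol for 1 week while dosed daily (mg/kg/day). Read-out was inhibition of the rise in plasma cholesterol, measured by a cholesterol oxidase kit method.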

The subject of assay [2] is Cricetinae gen. sp. Put plainly: Percent reduction of hepatic cholesteryl esters was evaluated by hamster cholesterol absorption assay at the particular dose of 50 (mg/kg/day). The format is functional, Cricetulus griseus. A digest of the protocol:
(§2)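 Hamsters fed cholesterol for 1 week while dosed daily (mg/kg/day). Liver was Folch-extracted and neutral lipids were analysed by HPLC, giving the reduction in hepatic cholesteryl ester rise as the absorption marker. ED50 was taken from dose-response curves.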

The target of assay [3] is T1, Sterol O-acyltransferase 1 (Rattus norvegicus) (UniProt O70536).
T1 sequence (whole entry): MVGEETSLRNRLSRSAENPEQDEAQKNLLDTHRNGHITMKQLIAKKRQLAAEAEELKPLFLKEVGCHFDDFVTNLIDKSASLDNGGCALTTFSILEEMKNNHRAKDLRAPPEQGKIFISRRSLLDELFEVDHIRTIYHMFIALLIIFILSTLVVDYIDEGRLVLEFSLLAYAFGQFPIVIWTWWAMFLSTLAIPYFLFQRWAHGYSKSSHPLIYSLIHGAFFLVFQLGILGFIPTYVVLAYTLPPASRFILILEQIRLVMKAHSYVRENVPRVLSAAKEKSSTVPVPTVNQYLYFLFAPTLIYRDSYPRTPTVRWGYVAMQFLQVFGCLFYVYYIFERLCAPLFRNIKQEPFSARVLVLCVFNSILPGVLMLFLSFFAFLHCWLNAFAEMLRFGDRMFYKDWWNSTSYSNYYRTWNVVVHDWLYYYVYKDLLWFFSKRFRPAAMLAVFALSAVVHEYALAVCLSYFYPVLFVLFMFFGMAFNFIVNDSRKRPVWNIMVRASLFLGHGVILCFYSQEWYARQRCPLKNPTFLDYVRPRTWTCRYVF
Put plainly: Inhibition of Acyl coenzyme A:cholesterol acyltransferase in microsomal ACAT assay at 10 uM. A digest of the protocol: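 Rat hepatic microsomes (12.5 μg protein) with 90 µM fatty-acid-free BSA in 0.1 M potassium phosphate, 2 mM DTT, pH 7.4. Compound added from DMSO stocks and preincubated 15 min at 37 °C. Reaction started with [³H]-oleoyl-CoA (10 μM final) and run 15 min at 37 °C. Aliquot spotted on silica TLC, developed, and radioactivity in the cholesteryl oleate band counted by scintillation.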

Assay [4] deals with Cricetinae gen. sp. Put plainly: Percent reduction in plasma cholesterol was evaluated by hamster cholesterol absorption assay at the particular dose of 50 (mg/kg/day). The format is functional, Cricetulus griseus. A digest of the protocol:
as §1

Assay [5] relates to Cricetinae gen. sp. Put plainly: Percent reduction of hepatic cholesteryl esters was evaluated by hamster cholesterol absorption assay at the particular dose of 10 (mg/kg/day). The format is functional, Cricetulus griseus. A digest of the protocol: as §2
Assay [6] concerns Cricetinae gen. sp. Put plainly: Effective dose evaluated in hamster cholesterol absorption assay. The format is functional. A digest of the protocol:
as §2

Assay [7] deals with Cricetinae gen. sp. Put plainly: Percent reduction in plasma cholesterol was evaluated by hamster cholesterol absorption assay at the particular dose of 10 (mg/kg/day). The format is functional, Cricetulus griseus. A digest of the protocol: as §1
The test system of assay [8] is Cricetinae gen. sp. Put plainly: Percent reduction in plasma cholesterol was evaluated by hamster cholesterol absorption assay at the particular dose of 100 (mg/kg/day). The format is functional, Cricetulus griseus. A digest of the protocol:
as §1

For assay [9], the system named is Cricetinae gen. sp. Put plainly: Percent reduction of hepatic cholesteryl esters was evaluated by hamster cholesterol absorption assay at the particular dose of 100 (mg/kg/day). The format is functional, Cricetulus griseus. A digest of the protocol:
as §2

The target of assay [10] is T2, Sterol O-acyltransferase 1 (Rattus norvegicus, UniProt O70536).
T2 sequence (O70536 whole entry): T1 sequence (whole entry)
Put plainly: Concentration required for 50% inhibition of Acyl coenzyme A:cholesterol acyltransferase activity using microsomal ACAT assay.

The mark [11] stands for this setting: Cricetinae gen. sp., read-out: ED50.

For the compound `COc1ccc(N2C(=O)[C@@H](CCCc3ccccc3)[C@H]2c2ccccc2)cc1`, the Reduction in the assay on Cricetinae gen. sp. [1] and with Cricetinae gen. sp. [2] was 0% throughout. Moreover, the inhibition in assay [3] (10 uM) stood at 28%.

In the case of `CC[C@]1(CCCc2ccccc2)C(=O)N(c2c(OC)cc(OC)cc2OC)[C@@H]1c1ccccc1`, the Reduction in the assay on Cricetinae gen. sp. [2] and in the assay with Cricetinae gen. sp. [4] was 0% in each case. Moreover, the inhibition in assay [3] (10 uM) turned out to be 42%.

Consider `CC[C@]1(CCCc2ccccc2)CN(c2c(OC)cc(OC)cc2OC)C1=O`, for which the Reduction with Cricetinae gen. sp. [1] is 7%; in the assay on Cricetinae gen. sp. [2], -29%. This compound gave an inhibition in assay [3] (10 uM) of 38%.

With `CC[C@@]1(CCCc2ccccc2)C(=O)N(c2c(OC)cc(OC)cc2OC)[C@@H]1c1ccccc1`, the Reduction in the assay with Cricetinae gen. sp. [2] turned out to be 31%; in the assay with Cricetinae gen. sp. [4] it was 0%. Further, the inhibition in [3] (10 uM) was determined as 82%.

With `COc1cc(OC)c(N2C(=O)[C@@H](CCCc3ccccc3)[C@H]2c2ccccc2)c(OC)c1`, the figures for the Reduction with Cricetinae gen. sp. [2] and in the assay with Cricetinae gen. sp. [4] were -20% and 0%, respectively. In addition, the inhibition in assay [3] (10 uM) is 61%.

As to `COc1ccc([C@@H]2[C@H](CCCc3ccccc3)C(=O)N2c2ccc(OC)cc2)cc1`, the results for the Reduction with Cricetinae gen. sp. [5] and in the assay with Cricetinae gen. sp. [7] were 55% and 17%, respectively. The ED50 in the assay with Cricetinae gen. sp. [6] (setting [11]) worked out at 11.5 mg/kg/day.

As for `CCCCCCCCCCC(C)(C)C(=O)Nc1c(OC)cc(OC)cc1OC` [CL-976], the results for the Reduction with Cricetinae gen. sp. [5] and with Cricetinae gen. sp. [7] were 33% and 0%, respectively. Besides, the ED50 in the assay on Cricetinae gen. sp. [6] (setting [11]) is 16 mg/kg/day. The same compound registered an inhibition in assay [3] (10 uM) of 72%.

Take `CC[C@]1(CCCc2ccccc2)C(=O)N(c2ccc(OC)cc2)[C@@H]1c1ccccc1`: the results for the Reduction in the assay with Cricetinae gen. sp. [2] and with Cricetinae gen. sp. [4] were 29% and 12%, respectively. The inhibition in assay [3] (10 uM) is 33%.

As for `COc1ccc([C@@H]2[C@@H](CCCc3ccccc3)C(=O)N2c2ccc(OC)cc2)cc1` [SCH-48461], the Reduction in the assay with Cricetinae gen. sp. [2] amounted to 0%; in the assay with Cricetinae gen. sp. [5], 93%; in the assay with Cricetinae gen. sp. [4] it was 10%; in the assay on Cricetinae gen. sp. [7], 43%. In addition, in the assay on Cricetinae gen. sp. [6], the ED50 came out at 2.2 mg/kg/day.

For the compound `COc1ccc([C@@H]2[C@@H](CCCc3ccccc3)C(=O)N2c2ccc(OC)cc2)cc1` (racemic) [SCH-48461], the Reduction came out at 60% in the assay with Cricetinae gen. sp. [5] and 21% with Cricetinae gen. sp. [7]. This compound also registered a median effective dose (ED50) in the assay on Cricetinae gen. sp. [6] of 7.1 mg/kg/day.

With `CC[C@]1(CCCc2ccccc2)CN(c2ccc(OC)cc2)C1=O`, the values for the Reduction in the assay on Cricetinae gen. sp. [2] and in the assay with Cricetinae gen. sp. [4] were 0% and 10%, respectively.

Turning to `COc1ccc(N2C(=O)[C@@](C(=O)Cc3ccccc3)(c3ccccc3)[C@H]2c2ccccc2)cc1`, the Reduction in the assay with Cricetinae gen. sp. [8] is given as 10%; in the assay on Cricetinae gen. sp. [9], 26%. Also, in [3] (25 uM, in the assay text read “at 25 uM” for “at 10 uM”), the inhibition was 83%.

Take `COc1ccc(N2C(=O)[C@@](CCCc3ccccc3)(c3ccccc3)[C@H]2c2ccccc2)cc1`: the Reduction is 16% in the assay with Cricetinae gen. sp. [2] and 11% in the assay on Cricetinae gen. sp. [4]. In [10], this compound returned a half-inhibitory concentration (IC50) of 6 µM. The same compound yielded an inhibition in assay [3] (10 uM) of 84%.
